These results are taken from ChEMBL document CHEMBL1124676, “Hypoxia-selective antitumor agents. 2. Electronic effects of 4-substituents on the mechanisms of cytotoxicity and metabolic stability of nitracrine derivatives” (J Med Chem, 1989).

Data set [1] deals with CHO-AA8. The experiment in a line: Inhibitory activity to reduce cell density by 50% of AA8 cells under aerobic conditions. It counts as functional, cell-based. As to conditions: Cricetulus griseus; call rule not given here. In outline: (§1)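 Microassay: 200 AA8 or 300 UV-4 viable cells/well plus 5000 irradiated (35 Gy) AA8 feeder cells. Serial 2-fold drug dilutions added after 24 h. Plates held 18 h at 37 °C in chambers flushed with 5% CO2 in air or in N2 (with 1% H2, Pd catalyst). Then washed, grown 72-78 h, stained with methylene blue, A620−A405. IC50 vs 50% of control; three independent experiments.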

The test system of data set [2] is UV4. In words: Inhibitory concentration required to reduce cell density in UV-4 cells to 50% of controls (cells were exposed to compound for 4 days continuously). It counts as functional, cell-based. Particulars: Cricetulus griseus, UV4, 96 h. In outline:
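UV-4 cells seeded at 3 × 10^3 cells/mL about 24 h before drug, exposed continuously for 4 days, then methylene blue staining. IC50 = concentration reducing absorbance to 50% of controls; six determinations.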

Data set [3] in a line: Ratio of growth inhibition of compound to reduce cell density by 50% of repair deffective mutant UV-4 cells in 96-well cultures under aerobic and hypoxic conditions (air/N2). It counts as functional. In outline: as §1
Data set [4] is described as follows: Total compound concentration in AA8 suspension cultures at zero time. As to conditions: hamster. The format is ADME.
In data set [5] the test system is UV4. In words: Inhibitory ativity to reduce cell density by 50% of repair deffective mutant UV-4 cells in 96-well cultures under aerobic conditions. As to conditions: Cricetulus griseus. It counts as functional, cell-based. The method in brief:
as §1

The nature of data set [6]: Half life of extracellular bioactivity assessed by bioassay of culture supernatant against hypoxic UV-4 cells. The format is ADME, cell-based, Cricetulus griseus, UV4. Particulars: chinese hamster, hypoxic UV-4 cell cultures (culture supernatant). The method in brief:
(§2)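 Plateau-phase AA8 cells, 10^6 cells/mL, stirred suspension under 5% CO2 in air or N2. Supernatants sampled over time (spun 1300g × 1 min) and dilutions assayed against log-phase UV-4 (seeded 3 × 10^3 cells/mL, 24 h earlier), 4-day continuous exposure, methylene blue staining. Activity remaining = IC50 at time zero / apparent IC50; half-life and zero-time intercept from log-linear regression.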

Data set [7] is described as follows: Half life of extracellular bioactivity assessed by bioassay of culture supernatant against aerobic UV-4 cells. It counts as ADME, cell-based, Cricetulus griseus, UV4. As to conditions: chinese hamster, aerobic UV-4 cell cultures (culture supernatant). The method in brief:
as §2

The nature of data set [8]: Ratio for […], expressed as hypersensitivity factor under aerobic conditions. The format is functional. In outline:
as §1

Data set [9] is described as follows: Ratio of growth inhibition of compound to reduce cell density by 50% of AA8 cells under aerobic and hypoxic conditions (air/N2). It counts as functional, CHO-AA8. In outline:
as §1

The nature of data set [10]: (§3) Extrapolated fraction of biological activity remaining at time zero of stirred aerobic AA8 suspension cultures. It counts as ADME. Particulars: hamster. The method in brief: as §2
A short description of data set [11]: Extrapolated fraction of biological activity remaining at time zero of hypoxic AA8 suspension cultures. It counts as ADME. Particulars: hamster. The method in brief:
as §2

Data set [12] can be described thus: Half life of extracellular bioactivity assessed by bioassay of culture supernatant against aerobic UV-4 cells; No statistically significant trend with time. Particulars: chinese hamster, uv4. It counts as ADME, cell-based, Cricetulus griseus. In outline:
as §2

Data set [13] concerns CHO-AA8. The description is as §3. The format is functional, Cricetulus griseus. The method in brief:
as §2

Data set [14] in a line: Ratio for hypoxic AA8/ hypoxic UV-4, expressed as hypersensitivity factor under hypoxic conditions. It counts as functional. The method in brief: as §1
Data set [15] can be described thus: Hypersensitivity factor (HF) of IC50 (AA8) / IC50 (UV-5) of compound for repair deffective mutants. The format is functional. The method in brief:
(§4)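 Miniassay: AA8, UV-4, UV-5 or EM-9 cells were seeded at 2 × 10^4 cells/mL in 24-well dishes. After 24 h, five 2-fold serial concentrations were added in duplicate and held 4 h at 37 °C. Cells were washed, grown 30 h more, trypsinized and counted electronically. IC50 is 50% of mean control cell density. HF = IC50(AA8)/IC50(mutant), mean ± SE of 2–4 experiments.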

Data set [16] in a line: Hypersensitivity factor (HF) of IC50 (AA8) / IC50 (UV-4) of compound for repair deffective mutants. The format is functional. In outline:
as §4

Data set [17] is described as follows: Hypersensitivity factor (HF) of IC50 (AA8) / IC50 (EM-9) of compound for repair deffective mutants. It counts as functional. The method in brief:
as §4

Molecules are shown by their SMILES.

The IC50 is the concentration that gives 50% inhibition. Lower therefore signals higher potency. For orientation: half-life means the time in which the quantity being followed falls by half. Lower therefore signals rapid decline. As for `COc1ccc([N+](=O)[O-])c2c(NCCCN(C)C)c3ccccc3nc12`, the values for the IC50 with CHO-AA8 [1], with UV4 [2] and in the data set with UV4 [5] were 616 nM, 14.5 nM and 63 nM, respectively. Also, the Ratio is 4.2 in [3], 7.8 in data set [8] and 5.3 in [9]. In data set [4], this compound returned a CO of 3 mM. In addition, the figures for the half-life in data set [6] and in data set [7] were 5.2 h and 14 h, respectively. Moreover, the A0 is on record as 0.76 in data set [10] and 0.78 in data set [11].
On to `Cc1ccc([N+](=O)[O-])c2c(NCCCN(C)C)c3ccccc3nc12`, for which the IC50 is 76 nM in the data set with CHO-AA8 [1], 1.65 nM in the data set on UV4 [2] and 8 nM in the data set with UV4 [5]. Also, the figures for the Ratio in data set [3], in [8] and in data set [9] were 4.6, 9 and 5, respectively. The CO in data set [4] is on record as 0.2 mM. In data set [6], this compound had a half-life of 0.99 h. Besides, the A0 is reported as 0.65 in data set [10] and 1.12 in data set [11]. The T1/2 entry in data set [12] is “Not Active”.
Regarding `CN(C)CCCNc1c2ccccc2nc2c(F)ccc([N+](=O)[O-])c12`, the figures for the IC50 with CHO-AA8 [1], in the data set on UV4 [2] and in the data set on UV4 [5] were 250 nM, 2 nM and 12 nM, respectively. Moreover, the Ratio stood at 1.4 in [3], 21 in data set [8] and 1.3 in data set [9]. Also, the CO in data set [4] is 0.1 mM. Further, the half-life in [6] was 0.77 h; in [7] it was 0.91 h. Also, the A0 in data set [10] was 0.64; in data set [11] it was 0.84.
`CN(C)CCCNc1c2ccccc2nc2c(N(C)C)ccc([N+](=O)[O-])c12`: the IC50 in the data set on CHO-AA8 [1] is 18900 nM; in the data set on UV4 [2], 410 nM; in the data set on UV4 [5], 6200 nM. For the same compound, the Ratio in data set [3] turned out to be 2.3; in data set [8], 2.1; in data set [9] it was 3.3. Moreover, the half-life is 2.3 h in [6] and 4.8 h in [7]. Moreover, the A0 in data set [10] is given as 0.78; in data set [11], 0.68.
On to `CN(C)CCCNc1c2ccccc2nc2c(N(CCO)CCO)ccc([N+](=O)[O-])c12`, for which the IC50 was 62000 nM in the data set with CHO-AA8 [1] and 19400 nM in the data set on UV4 [5].
For `COC(=O)c1ccc([N+](=O)[O-])c2c(NCCCN(C)C)c3ccccc3nc12`, the values for the IC50 in the data set on CHO-AA8 [1], in the data set on UV4 [2] and in the data set on UV4 [5] were 2900 nM, 590 nM and 1950 nM, respectively. Besides, the Ratio in [3] amounted to 1.2; in [8], 1.5; in [9], 1.2; in [14] it was 1.5. In data set [4], the CO was 0.01 mM. Besides, the A0 in the data set on CHO-AA8 [13] is on record as 0.47; in data set [11] it was 0.45. The same compound showed a half-life in data set [6] of 3.9 h. Further, in data set [12], the T1/2 result was “Not Active”.
Regarding `CN(C)CCCNc1c2ccccc2nc2ccccc12`, the figures for the Ratio in data set [15], in data set [16] and in data set [17] were 0.87, 1.03 and 0.78, respectively.
Taken in the same sequence, the figures for `CCOS(C)(=O)=O` [METHANESULFONIC ACID ETHYL ESTER] were 1.2, 1.3 and 6.3.
Turning to `O=[N+]([O-])c1cc[n+]([O-])c2ccccc12` [4-NITROQUINOLINE-1-OXIDE], the Ratio in [15] came out at 16; in data set [16], 17; in [17], 0.8.
On to `CN(C)CCCNc1c2ccccc2nc2cccc([N+](=O)[O-])c12` [NITRACRINE], for which the IC50 amounted to 26.3 nM with CHO-AA8 [1], 0.66 nM in the data set with UV4 [2] and 2 nM with UV4 [5]. In addition, the Ratio in data set [3] is 3.8; in [15], 8; in data set [16], 12.8; in data set [8] it was 14.9; in [17] it was 1.8. In data set [4], this compound had a CO of 0.04 mM. The figures for the half-life in data set [6] and in [7] were 0.84 h and 7.3 h, respectively. The A0 in [10] is 0.86; in [11] it was 0.98.
As for `CO[C@@]12[C@H](COC(N)=O)C3=C(C(=O)C(C)=C(N)C3=O)N1C[C@@H]1N[C@@H]12`, the Ratio in data set [15] turned out to be 2.35; in data set [16], 86; in [17], 0.78.
As to `O=C(O)CCCc1ccc(N(CCCl)CCCl)cc1`, the Ratio is 1.4 in data set [15], 43 in data set [16] and 0.69 in data set [17].
Regarding `CC(=O)OCCN(CCOC(C)=O)c1ccc([N+](=O)[O-])c2c(NCCCN(C)C)c3ccccc3nc12`, the 50% inhibitory concentration (IC50) with CHO-AA8 [1] was 43000 nM; with UV4 [2], 3450 nM; in the data set on UV4 [5], 11600 nM. The Ratio in [3] was determined as 4.8; in data set [8] it was 4.8; in data set [9], 4.5. Besides, the half-life was 8.4 h in data set [6] and 18 h in [7]. The figures for the A0 in [10] and in data set [11] were 1.11 and 1.03, respectively.
Take `COc1cc(NS(C)(=O)=O)ccc1Nc1c2ccccc2nc2ccccc12`: the Ratio in data set [15] amounted to 0.9; in data set [16], 0.9; in data set [17] it was 0.68.
For `CN(C)CCCNc1c2ccccc2nc2c(Cl)ccc([N+](=O)[O-])c12`, the 50% inhibitory concentration (IC50) in the data set with CHO-AA8 [1] came out at 33 nM; in the data set on UV4 [2], 0.62 nM; with UV4 [5], 3.3 nM. In addition, the Ratio in data set [3] came out at 4.9; in data set [8], 13; in data set [9], 3.7. The compound further displayed a CO in data set [4] of 0.04 mM. The half-life in data set [6] is 0.68 h; in data set [7], 4.3 h. Moreover, the A0 is reported as 0.79 in data set [10] and 0.56 in data set [11].
